Reference: PubChem BioAssay
Results filed as inconclusive are left out.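 Rule for the calls, unless noted: active = inhibition over a set limit, the all-compound mean plus 3 SD, in both replicate runs; inconclusive = over that limit in just one replicate run; inactive = at or under that limit in both runs.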

Assays:
[1] = S. cerevisiae growth inhibition in permissive medium (OD615), pilot counter-assay for S. cerevisiae lifespan shortening project, permissive growth control (AID 705;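 active = growth inhibition above 25% in both replicates, a cutoff set 3 SD above the mean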); settings: OD615, 24 h, at 10 µM, active compounds read high
In short: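 System: Engineered DeaD yeast | Buffer or medium: SC raffinose/galactose permissive medium | Incubation: Cells pre-grown 4 h, then 24 h compound exposure, 30 °C humidified | Measured by: Absorbance (optical density) at 615 nm | Read-out: Reduction in yeast growth (OD615)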

[2] = S. cerevisiae growth inhibition in restrictive medium, OD615, pilot screen, restrictive growth control, yeast lifespan reduction project (AID 706;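 active = growth inhibition above a set limit, 3 SD over mean compound inhibition, in both replicates, cut at about 43% in these data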;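 note: modified DeaD lifespan yeast strain shifted to restrictive glucose medium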); settings: OD615, 48 h, at 10 µM, active compounds read high
In short: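 Material: modified S. cerevisiae; Medium: glucose-based CSMM-D restrictive medium; Compound dosing: one concentration, 10 µM final, 0.25% DMSO; Incubation: 48 h compound exposure at 30 °C; Measured by: OD615.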

[3] = doxorubicin toxicity protection in MRP-1 cells – H69AR cells, CellTiter-Glo, duplicate, MRP-1 activator project, pilot screen (AID 807;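 active = viability increase at or above a cutoff of the median across tested compounds plus 3 SD, cut at about 8.5% in these data, passing the limit was not always enough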;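 note: compound pretreatment 18-22 h then 72 h combined with doxorubicin; 0% = doxorubicin alone and 100% = vehicle without doxorubicin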); settings: H69AR viability with doxorubicin, CellTiter-Glo luminescence; at 10 µM; active compounds read high
[4] = viability of HCT116 without oncogenic beta-catenin – human colon tumor cells, pilot screen (AID 823;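 active = cell viability at or below a set limit in both duplicate runs, the limit being the all-compound median minus 4 SD, cut at about 23% in these data, passing the limit was not always enough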;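 note: 0% = wells killed by 20 µM Hyamine and 100% = untreated DMSO cell wells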); settings: HCT116 beta-catenin knockout viability, CellTiter-Glo, 60 h; at 10 µM; active compounds read low
[5] = viability of PTEN-null HCT116 cells – cell-based, HCT116 clonal line, CellTiter-Glo, pilot screen (AID 824;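 active = viability at or below 27.92% in each of two runs, the all-compound median minus 4 SD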;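 note: 0% = 20 µM Hyamine control and 100% = vehicle cell control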); settings: HCT116 PTEN-deleted viability, 60 h, at 10 µM, active compounds read low
[6] = RAM pathway blockade in budding yeast – dse1pr::URA3 reporter, 5-FOA selection, pilot screen (AID 869);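 note: 0% = DMSO wells with no growth and 100% = 10 µM 1-NA-PP1 with full growth; RAM network block rescues cells from 5-FOA so hits raise OD615 growth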; settings: S. cerevisiae dse1pr::URA3 5-FOA growth, OD615, 2 d; at 10 µM; active compounds read high; strain carries analog-sensitive mutant Cbk1 kinase
[7] = RAM signaling pathway blockade in yeast – S. cerevisiae, Pdr1DBD-CYC8 efflux-inhibited sensitized strain, primary screen (AID 1298;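 active = RAM network inhibition above 8.4% in each of two replicates, 3 SD over the compound average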;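 note: 0% = DMSO untreated cells without growth and 100% = 10 µM 1-NA-PP1 full growth; higher means more yeast growth rescued from 5-FOA killing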); settings: S. cerevisiae cbk1-as DSE1-URA3 strain, 5-FOA growth OD615, 2 d; at 50 µM; active compounds read high

Cc1ccc(OCc2nc(-c3ccccn3)no2)c(Br)c1
inactive: growth inhibition [1] 1.26% | growth inhibition [2] 4.31% | viability increase [3] 1.13% | viability [4] 86.7% | viability [5] 84.9% | inhibition [6] -0.35% | RAM network inhibition [7] 1.62%

CCOC(=O)C1CCN(S(=O)(=O)c2ccc3c4c(cccc24)C(=O)N3)CC1
inactive: growth inhibition [1] -4.42% | growth inhibition [2] -7.67% | viability increase [3] -3.39% | viability [4] 96.5% | viability [5] 85.7% | inhibition [6] 1.76% | RAM network inhibition [7] 2.83%

CCOC(=O)c1ccc(NC(=O)C2C3C=CC(C3)C2C(=O)O)cc1 (configuration not stated)
inactive: growth inhibition [1] 5.27% | growth inhibition [2] 5.33% | viability increase [3] 0.55% | viability [4] 98.5% | viability [5] 106% | inhibition [6] 0.29% | RAM network inhibition [7] 1.09%

COc1c(Cl)cc(-c2noc(C)c2C(=O)NC(C)C)cc1Cl
inactive: growth inhibition [1] -17.1% | growth inhibition [2] -15.9% | viability increase [3] 0.34% | viability [4] 98.1% | viability [5] 96.4% | inhibition [6] 1.33% | RAM network inhibition [7] 2.37%

Cc1ccc(S(=O)(=O)N2CCCC2C(=O)Nc2nccs2)cc1 (configuration not stated)
inactive: growth inhibition [1] -15.2% | growth inhibition [2] -6.25% | viability increase [3] -1.37% | viability [4] 97% | viability [5] 98.6% | inhibition [6] -0.275% | RAM network inhibition [7] 4.76%

O=C1NCCCC1C(=O)NCCNC(=O)C(F)(F)F (configuration not stated)
inactive: growth inhibition [1] -4.04% | growth inhibition [2] -0.705% | viability increase [3] -1.47% | viability [4] 101% | viability [5] 94.7% | inhibition [6] 0.3% | RAM network inhibition [7] 4.25%

O=S(=O)(c1cccc2cccnc12)N(CCO)CCO
inactive: growth inhibition [1] -15.2% | growth inhibition [2] -15.5% | viability increase [3] -0.99% | viability [4] 103% | viability [5] 101% | inhibition [6] 2.62% | RAM network inhibition [7] 2.69%

Cc1onc(-c2ccccc2Cl)c1C(=O)Nc1ccc(S(=O)(=O)N2CCCC2)cc1
inactive: growth inhibition [1] 0.03% | growth inhibition [2] 9.99% | viability increase [3] -2.15% | viability [4] 86.3% | viability [5] 81.2% | inhibition [6] 1.72% | RAM network inhibition [7] 4.75%

COc1ccc(CNC(=O)CS(=O)Cc2nc(-c3ccc(C)cc3)oc2C)cc1 (configuration not stated)
inactive: growth inhibition [1] -5.34% | growth inhibition [2] 0.735% | viability increase [3] -2.44% | viability [4] 86.9% | viability [5] 93.4% | inhibition [6] 1.39% | RAM network inhibition [7] 5.95%

COc1cc(NC(=O)c2ccc(S(=O)(=O)N(C)C)cc2)cc(OC)c1OC
inactive: growth inhibition [1] -4.25% | growth inhibition [2] -12.5% | viability increase [3] -2.66% | viability [4] 92.9% | viability [5] 94.3% | inhibition [6] 0.985% | RAM network inhibition [7] 3.48%

CC1CCN(C(C(=O)Nc2ccc3c(c2)OCO3)c2ccccc2)CC1 (configuration not stated)
inactive: growth inhibition [1] 3.37% | growth inhibition [2] 10.4% | viability increase [3] -2.94% | viability [4] 83.8% | viability [5] 78.7% | inhibition [6] 2.49% | RAM network inhibition [7] 4.49%

CCC(C)(C(=O)NC1CCCCC1)N(Cc1ccco1)C(=O)CC1NC(=O)NC1=O (configuration not stated)
inactive: growth inhibition [1] -7.46% | growth inhibition [2] -7.12% | viability increase [3] -3.95% | viability [4] 97% | viability [5] 94.9% | inhibition [6] 1.58% | RAM network inhibition [7] 1.8%

O=C(Nc1c(C(=O)O)oc2ccc(Br)cc12)c1ccccc1
inactive: growth inhibition [1] -34% | growth inhibition [2] 2.99% | viability increase [3] -3.96% | viability [4] 101% | viability [5] 99.5% | inhibition [6] 2.95% | RAM network inhibition [7] -2.35%

CCCCNC(=O)c1ccc2c(c1)N(CC)C(=O)c1ccccc1S2(=O)=O
inactive: growth inhibition [1] -1.9% | growth inhibition [2] -1.83% | viability increase [3] 0.81% | viability [4] 93.8% | viability [5] 87.3% | inhibition [6] 0.255% | RAM network inhibition [7] -2.03%

CCOc1ccc(S(=O)(=O)n2ccnc2)c2ccccc12
inactive: growth inhibition [1] -2.9% | growth inhibition [2] 0.2% | viability increase [3] -1.1% | viability [4] 101% | viability [5] 106% | inhibition [6] 0.31% | RAM network inhibition [7] 2.78%

O=C1C(C=NCCCN2CCOCC2)=C(O)c2ccccc21
inactive: growth inhibition [1] -1.9% | growth inhibition [2] 10.5% | viability increase [3] -4.78% | viability [4] 98.6% | viability [5] 90.2% | inhibition [6] 0.71% | RAM network inhibition [7] 5.89%

CC1CN(Cc2nc3c(c(=O)n(C)c(=O)n3C)n2Cc2ccccc2)CC(C)O1 (configuration not stated)
inactive: growth inhibition [1] -2.62% | growth inhibition [2] 3.58% | viability increase [3] -0.81% | viability [4] 106% | viability [5] 100% | inhibition [6] 0.15% | RAM network inhibition [7] 2.1%

CCOc1ccccc1N1C(=O)c2cccnc2C1=O
inactive: growth inhibition [1] -9.2% | growth inhibition [2] 7.41% | viability increase [3] -1.2% | viability [4] 102% | viability [5] 98.7% | inhibition [6] 1.04% | RAM network inhibition [7] 10.2%

COc1ccc(N2CCN(C(=O)C34CCC(C)(C(=O)C3)C4(C)C)CC2)cc1 (configuration not stated)
inactive: growth inhibition [1] -1.5% | growth inhibition [2] 0.815% | viability increase [3] -0.51% | viability [4] 88% | viability [5] 91.8% | inhibition [6] 1.86% | RAM network inhibition [7] -0.21%

CSc1nnc2n(-c3ccc(C)cc3)c(=O)c3c4c(sc3n12)COC(C(C)C)C4 (configuration not stated)
inactive: growth inhibition [1] -18.2% | growth inhibition [2] -3.12% | viability increase [3] -4.07% | viability [4] 37.3% | viability [5] 31.6% | inhibition [6] -0.285% | RAM network inhibition [7] 7.91%

COc1ccc2oc(C(=O)CCC(=O)O)c(N)c2c1
inactive: growth inhibition [1] -12.2% | growth inhibition [2] 8.27% | viability increase [3] -0.43% | viability [4] 93.3% | viability [5] 92.5% | inhibition [6] 1.98% | RAM network inhibition [7] 1.31%

COc1ccc(Cc2nnc(NC(=O)c3c(-c4ccccc4)noc3C)s2)cc1
inactive: growth inhibition [1] -14% | growth inhibition [2] -3.4% | viability increase [3] 0.94% | viability [4] 88.3% | viability [5] 85.2% | inhibition [6] 1.82% | RAM network inhibition [7] 5.46%

Cc1ccc(CN2CCN(CC(=O)N3CCC(C(N)=O)CC3)C2=O)cc1
inactive: growth inhibition [1] 0.425% | growth inhibition [2] 1.62% | viability increase [3] -0.17% | viability [4] 105% | viability [5] 101% | inhibition [6] 2.1% | RAM network inhibition [7] 3.53%

COc1cc(C2C(C(=O)Nc3ccc(F)cc3)=C(C)Nc3nc(CCCO)nn32)cc(OC)c1OC (configuration not stated)
inactive: growth inhibition [1] -2.56% | growth inhibition [2] -11.4% | viability increase [3] -1.09% | viability [4] 105% | viability [5] 92.7% | inhibition [6] 2.58% | RAM network inhibition [7] 1.42%

CC1CCc2nc3ccc(S(=O)(=O)N4CCC(C(=O)NC5CCCC5)CC4)cc3c(C(=O)O)c2C1 (configuration not stated)
inactive: growth inhibition [1] -0.78% | growth inhibition [2] 10.5% | viability increase [3] -2.1% | viability [4] 94.8% | viability [5] 95.4% | inhibition [6] 1.08% | RAM network inhibition [7] 3.59%

COc1ccc(C2CC(c3cccc(OC)c3)n3nc(N)nc3N2)cc1 (configuration not stated)
inactive: growth inhibition [1] -5.42% | growth inhibition [2] 9.84% | viability increase [3] 1.37% | viability [4] 100% | viability [5] 92.7% | inhibition [6] 2.04% | RAM network inhibition [7] -1.58%

COC(=O)c1c(NC(=O)c2nc3ccccc3s2)sc2c1CCN(C(C)=O)C2
inactive: growth inhibition [1] 7.87% | growth inhibition [2] 1.73% | viability increase [3] -6.02% | viability [4] 71.7% | viability [5] 68% | inhibition [6] 4% | RAM network inhibition [7] 5.96%

CC(=O)C1C(c2ccc(Cl)cc2)NC(=O)NC1(O)C(F)(F)F (configuration not stated)
inactive: growth inhibition [1] -9.25% | growth inhibition [2] -12% | viability increase [3] -0.16% | viability [4] 103% | viability [5] 101% | inhibition [6] 0.825% | RAM network inhibition [7] 3.45%

CN(C)c1ccc(S(=O)(=O)c2ccc(Cl)cc2)cc1
inactive: growth inhibition [1] 2.13% | growth inhibition [2] 16.1% | viability increase [3] -1.11% | viability [4] 103% | viability [5] 100% | inhibition [6] 1.79% | RAM network inhibition [7] 5.79%

CCOC(=O)C1CCCN(C(=O)Cn2nc(CC)n3c(cc4sccc43)c2=O)C1 (configuration not stated)
inactive: growth inhibition [1] -3.41% | growth inhibition [2] -9.06% | viability increase [3] -0.92% | viability [4] 105% | viability [5] 105% | inhibition [6] 1.33% | RAM network inhibition [7] 8.75%

COc1ccc(OCc2nnc3n2N=C(c2ccc(C)cc2)CS3)cc1
inactive: growth inhibition [1] -3.36% | growth inhibition [2] -2.56% | viability increase [3] 2.3% | viability [4] 95.4% | viability [5] 82.1% | inhibition [6] 1.57% | RAM network inhibition [7] 2.58%

O=C(Nc1ccccc1)N1CCN(Cc2ccc3c(c2)OCO3)CC1
inactive: growth inhibition [1] 5.22% | growth inhibition [2] -15.8% | viability increase [3] -1.15% | viability [4] 101% | viability [5] 96.8% | inhibition [6] 1.25% | RAM network inhibition [7] 2.76%

CCOc1ccc(N(CC(=O)Nc2ccccc2)S(C)(=O)=O)cc1
inactive: growth inhibition [1] 0.69% | growth inhibition [2] -1.96% | viability increase [3] -1.68% | viability [4] 102% | viability [5] 97.4% | inhibition [6] -0.325% | RAM network inhibition [7] 4.68%

CCOc1ccc(-c2nnc(-c3ccco3)o2)cc1
inactive: growth inhibition [1] -1.61% | growth inhibition [2] 5.67% | viability increase [3] 1.72% | viability [4] 94.5% | viability [5] 101% | inhibition [6] 0.695% | RAM network inhibition [7] 2.38%

Cc1ccc(NC(=O)Cn2cc3c(n2)CCC(C)C3)cc1 (configuration not stated)
inactive: growth inhibition [1] -1.07% | growth inhibition [2] 2.22% | viability increase [3] 0.37% | viability [4] 106% | viability [5] 88.6% | inhibition [6] 0.39% | RAM network inhibition [7] 1.64%

NC(=O)CSc1ncnc2c1oc1ccccc12
inactive: growth inhibition [1] -17.7% | growth inhibition [2] -9.65% | viability increase [3] -2.08% | viability [4] 99.5% | viability [5] 91.6% | inhibition [6] 0.41% | RAM network inhibition [7] 0.74%
